Consider 4 compounds from ChEMBL document CHEMBL3108711, “Penicillipyrones A and B, meroterpenoids from a marine-derived Penicillium sp. fungus” (2014).

Each structure is given as a SMILES string. The source made the active and inactive calls. The rule behind the calls is not given here.

Test [1] relates to Trichophyton mentagrophytes. As to the kind of experiment: Antimicrobial activity against Trichophyton mentagrophytes IFO 40996 after 48 to 72 hrs by two-fold broth dilution assay. It is filed as functional.
Test [2] has as its system Proteus vulgaris. As to the kind of experiment: Antimicrobial activity against Proteus vulgaris ATCC 3851 after 24 hrs by two-fold broth dilution assay. The format is functional. Conditions: ATCC 3851, 24 h.
Test [3] deals with K562. As to the kind of experiment: Cytotoxicity against human K562 cells after 48 hrs by MTT assay. The following applies: K562, 48 h, read-out: LC50 (the source's name). It is filed as functional. Summed up: (§1)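 Values reported as LC50 (μM), with doxorubicin as the positive control; the rest of the method follows the cited literature protocol.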
In test [4] the test system is Candida albicans. Kind of test: Antimicrobial activity against Candida albicans ATCC 10231 after 48 to 72 hrs by two-fold broth dilution assay. The format is functional.
Test [5] has as its system Micrococcus luteus. Kind of test: Antimicrobial activity against Micrococcus luteus IFO 12708 after 24 hrs by two-fold broth dilution assay. The format is functional. Conditions: IFO 12708, 24 h.
The subject of test [6] is A549. As to the kind of experiment: Cytotoxicity against human A549 cells after 48 hrs by MTT assay. The following applies: A549, 48 h. The format is functional. Summed up: as §1
Test [7] relates to Staphylococcus aureus. Kind of test: Antimicrobial activity against Staphylococcus aureus ATCC 6538p after 24 hrs by two-fold broth dilution assay. The format is functional.
The subject of test [8] is Trichophyton rubrum. Kind of test: Antimicrobial activity against Trichophyton rubrum IFO 9185 after 48 to 72 hrs by two-fold broth dilution assay. The format is functional.
For test [9], the system named is Hepa-1c1c7. Kind of test: Induction of quinone reductase in mouse Hepa-1c1c7 cells at 40 uM after 24 hrs by MTT assay relative to control. It is filed as cell-based. Summed up:
(§2)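 QR induction measured in murine Hepa 1c1c7 hepatoma cells. Test concentrations ranged 5−40 μM. Blank control was 0.1% DMSO, and β-NF at 2 μM served as the positive control. Induction is expressed as fold over the blank control.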

In test [10] the test system is Aspergillus fumigatus. Kind of test: Antimicrobial activity against Aspergillus fumigatus HIC 6094 after 48 to 72 hrs by two-fold broth dilution assay. It is filed as functional.
Test [11] relates to Escherichia coli. Kind of test: Antimicrobial activity against Escherichia coli ATCC 35270 after 24 hrs by two-fold broth dilution assay. It is filed as functional. Conditions: ATCC 35270, 24 h.
The test system of test [12] is Salmonella typhimurium. As to the kind of experiment: Antimicrobial activity against Salmonella typhimurium ATCC 14028 after 24 hrs by two-fold broth dilution assay. It is filed as functional, Salmonella enterica subsp. enterica serovar Typhimurium. Conditions: Salmonella enterica, ATCC 14028, 24 h.
Test [13] deals with Bacillus spizizenii. Kind of test: Antimicrobial activity against Bacillus subtilis ATCC 6633 after 24 hrs by two-fold broth dilution assay. The format is functional. The following applies: ATCC 6633, 24 h.
The subject of test [14] is Hepa-1c1c7. Kind of test: Induction of quinone reductase in mouse Hepa-1c1c7 cells after 24 hrs by MTT assay. The format is cell-based. Summed up:
as §2

In test [15] the test system is Hepa-1c1c7. Kind of test: Induction of quinone reductase in mouse Hepa-1c1c7 cells at 2 uM after 24 hrs by MTT assay relative to control. The format is cell-based.
The mark [16] stands for this setting: read-out: LC50 (the source's name).

As for `Cc1cc(=O)c2c(o1)O[C@@]1(C)[C@@H](CC[C@H]3C(C)(C)[C@@H](O)CC[C@@]31C)C2`, the MIC in test [1], in test [2], in test [4], in test [5], in test [7] and in test [8] was > 100 µg/mL in each case. Further, the minimum inhibitory concentration (MIC) in [10], in test [11], in test [12] and in test [13] was > 100 µg/mL throughout. Moreover, the CC50 in [3] turned out to be 28 µM; in test [6] (setting [16]) it was 15 µM. The outcome in test [9] was inactive.

As to `COc1cccc2c1C(=O)c1c(O)c3c(c(O)c1C2=O)C[C@@](O)(C(=O)CO)C[C@@H]3O[C@H]1C[C@H](N)[C@H](O)[C@H](C)O1` [DOXORUBICIN], the CC50 in test [3] came to 0.99 µM; in test [6] (read-out: LD50 (the source's name)) it was 1.2 µM.

For `Cc1cc(=O)c2c(o1)O[C@@]1(C)[C@@H](CC[C@H]3C(C)(C)C(=O)CC[C@@]31C)C2`, the minimal inhibitory concentration (MIC) in test [1], in test [2], in test [4], in test [5], in test [7] and in test [8] was > 100 µg/mL throughout. Besides, the MIC in test [10], in test [11], in test [12] and in [13] was > 100 µg/mL throughout. Further, the CC50 in test [3] amounted to 50 µM; in test [6] (setting [16]) it was 17 µM. Besides, the Ratio in [9] amounted to 1.9. Also, the Activity entry in test [14] is “Dose-dependent effect”.

As to `O=c1cc(-c2ccccc2)oc2ccc3ccccc3c12`, the outcome in test [15] was Active.
